Reference: ChEMBL document CHEMBL1641375, “Antitumor agents 279. Structure-activity relationship and in vivo studies of novel 2-(furan-2-yl)naphthalen-1-ol (FNO) analogs as potent and selective anti-breast cancer agents” (2011)
Converted amounts (≈) assume the structure as drawn.

Experiments:
[1] = tested on: ZR-75-1; experiment: Cytotoxicity against human ZR-75-1 cells after 72 hrs by MTT assay; assay type: functional; settings: ZR-75-1, 72 h, read-out: ED50 (the source's name)
Summary of the method: (§1)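 Focused human tumour panel: A549 (non-small cell lung), DU145 (prostate), KB (nasopharyngeal), KB-VIN (MDR KB subline selected with vincristine), MDA-MB-231 (ER-negative basal-like breast), SK-BR-3 (ER-negative, HER2-overexpressing luminal-like breast), ZR-75-1 (ER-positive, HER2-overexpressing luminal-like breast). Run by previously published methods.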

[2] = tested on: SK-BR-3; experiment: Cytotoxicity against human SKBR3 cells after 72 hrs by MTT assay; assay type: functional; settings: SK-BR-3, 72 h, read-out: ED50 (the source's name); summary of the method: as §1
[3] = tested on: A549; experiment: Cytotoxicity against human A549 cells after 72 hrs by MTT assay; assay type: functional; settings: A549, 72 h, read-out: ED50 (the source's name); summary of the method: as §1
[4] = Cytotoxicity against human KBVIN cells after 72 hrs by MTT assay; assay type: functional; settings: read-out: ED50 (the source's name); summary of the method: as §1
[5] = tested on: MDA-MB-231; experiment: Cytotoxicity against human MDA-MB-231 cells after 72 hrs by MTT assay; assay type: functional; settings: MDA-MB-231, 72 h, read-out: ED50 (the source's name); summary of the method: as §1
[6] = tested on: DU-145; experiment: Cytotoxicity against human DU145 cells after 72 hrs by MTT assay; assay type: functional; settings: DU-145, 72 h, read-out: ED50 (the source's name); summary of the method: as §1
[7] = tested on: KB; experiment: Cytotoxicity against human KB cells after 72 hrs by MTT assay; assay type: functional; settings: read-out: ED50 (the source's name); summary of the method: as §1
[8] = Inhibition of mammary epithelial cells proliferation in Brca1/p53-deficient C57BL/6 and 129/Sv mouse assessed as reduction of mammary gland branching point at 0.1 mg, po qd for 11 days relative to control; assay type: functional, Epithelial cell; settings: in the assay text read “ip qd” for “po qd”
Summary of the method: (§2)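 Three-month-old Brca1/p53-deficient or wild-type mice (C57BL/6 × 129/Sv background) received 0.1 mg i.p. daily for 11 days in DMSO/40% PEG/0.9% NaCl, or vehicle alone. Mammary gland whole mounts were fixed in Carnoy's fixative for 3 h and stained with Carmine alum overnight. Branching points were counted in three random areas totalling about 2 mm2.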

[9] = Inhibition of mammary epithelial cells proliferation in Brca1/p53-deficient C57BL/6 and 129/Sv mouse assessed as reduction of BrdU positive cells at 0.1 mg, po qd for 11 days relative to control in presence of bromodeoxyuridine treated orally with drinking water last 3 days of treatment; assay type: functional, Epithelial cell; settings: in the assay text read “ip qd” for “po qd”
Summary of the method: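 Three-month-old Brca1f11/f11p53f5&6/f5&6Crec or wild-type mice (mixed C57BL/6 and 129/Sv background) dosed 0.1 mg i.p. daily for 11 days. Dosing solution was 10 µL of a 10 mg/mL DMSO stock with 30 µL 40% PEG and 60 µL 0.9% NaCl; vehicle lacked compound. BrdU given in drinking water over the last 3 days. Glands fixed in 4% paraformaldehyde, paraffin-sectioned, citrate pH 6.0 antigen retrieval, anti-BrdU 1:1000. BrdU-positive cells per duct counted over ≥15 ducts/animal, ≥3 mice/genotype.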

[10] = tested on: Epithelial cell; experiment: Inhibition of wild type mammary epithelial cells proliferation in wild type C57BL/6 and 129/Sv mouse assessed as reduction of mammary gland branching point at 0.1 mg, po qd for 11 days relative to control; assay type: functional; settings: in the assay text read “ip qd” for “po qd”; summary of the method: as §2

Structure (SMILES) | EC50 [1] [µg/mL] | EC50 [2] [µg/mL] | EC50 [3] [µg/mL] | EC50 [4] [µg/mL] | EC50 [5] [µg/mL] | EC50 [6] [µg/mL] | EC50 [7] [µg/mL] | inhibition (INH) [8] [%] | inhibition (INH) [9] [%] | inhibition (INH) [10] [%]
CCc1cccc2c(OC(C)=O)c(-c3occ(C)c3COC(C)=O)ccc12 | > 10 | > 10 | > 10 | > 10 | > 10 | > 10 | > 10 |  |  | 
CCc1cccc2c(O)c(-c3occ(C)c3C(=O)O)ccc12 | 0.3 (≈ 1.01 µM) | 1 (≈ 3.37 µM) |  | 7 (≈ 23.6 µM) |  | 8.7 (≈ 29.4 µM) | 9.1 (≈ 30.7 µM) | 70 | 83 | 29
CCc1cccc2c(OC)c(-c3occ(C)c3COC(=O)CCN(CC)CC)ccc12 | 1.7 (≈ 4.01 µM) | > 10 | > 10 | > 10 | 0.85 (≈ 2.01 µM) | > 10 | > 10 |  |  | 
CCOc1c(-c2occ(C)c2C(=O)O)ccc2c(CC)cccc12 | > 10 | > 10 | > 10 | > 10 | > 10 | > 10 | > 10 |  |  | 
CCOc1c(-c2occ(C)c2CO)ccc2c(CC)cccc12 | 1.4 (≈ 4.51 µM) | 8.8 (≈ 28.4 µM) | > 10 | 6.4 (≈ 20.6 µM) | 1.7 (≈ 5.48 µM) | > 10 | > 10 |  |  | 
CCOc1c(-c2occ(C)c2COC)ccc2c(CC)cccc12 | > 10 | > 10 | > 10 | 5.9 (≈ 18.2 µM) | 4.9 (≈ 15.1 µM) | > 10 | > 10 |  |  | 
CCCOC(=O)c1c(C)coc1-c1ccc2c(CC)cccc2c1OC | > 10 | > 10 | > 10 | > 10 | > 10 | > 10 | > 10 |  |  | 
CCOCc1c(C)coc1-c1ccc2c(CC)cccc2c1OC | 9.1 (≈ 28.1 µM) | > 10 | > 10 | > 10 |  | > 10 | > 10 |  |  | 
CCc1cccc2c(OC)c(-c3occ(C)c3COC)ccc12 | 9.7 (≈ 31.3 µM) | > 10 | > 10 | 8.8 (≈ 28.4 µM) |  | > 10 | > 10 |  |  | 
CCc1cccc2c(OC)c(-c3occ(C)c3CBr)ccc12 | 4.6 (≈ 12.8 µM) | > 10 | > 10 | > 10 |  | > 10 | > 10 |  |  | 
